# Measured values collected from several papers.
# Lines come from different studies, so protocols differ.
# Target: Receptor-interacting serine/threonine-protein kinase 2 (RIPK2, Homo sapiens, UniProt O43353)
SMILES,observed,mode,method,concentration,measurement,value
CCCCC(=O)Nc1ccc(-c2ccc3ncn(CCC)c(=O)c3c2)cn1,binding,,competition with immobilised ligand,0.5 µM,remaining binding,98%
Cc1ccc(NC(=O)c2ccnc(C(F)(F)F)c2)cc1-c1cc(OCCO)nc(N2CCOCC2)c1,binding,,competition with immobilised ligand,1 µM,remaining binding,63%
CO[C@@H]1[C@H](N(C)C(=O)c2ccccc2)C[C@H]2O[C@]1(C)n1c3ccccc3c3c4c(c5c6ccccc6n2c5c31)C(=O)NC4,enzyme activity,inhibitor,,1 µM,inhibition,0%
COc1ccc2oc(-c3ccc4nc(N)oc4c3)c/c(=N\c3ccccc3NC(=O)CCN)c2c1,binding,,,1 µM,remaining binding,112%
C#Cc1cc(-c2cc(Nc3nc(N[C@@H](C)c4ccc(F)cn4)ncc3Cl)n[nH]2)ccc1C=O,enzyme activity,inhibitor,,0.2 µM,inhibition,14.7%
COc1ccc2[nH]c3c4[nH]c5ccc(OC)cc5c4c4c(c3c2c1)C(=O)NC4=O,binding,,competition with immobilised ligand,1 µM,remaining binding,60%
CC(C)S(=O)(=O)c1ccc2nccc(Nc3ccc4sc(C5CCCC5)nc4c3)c2c1,enzyme activity,inhibitor,,1 µM,activity vs control,2.5%
C=CC(=O)N1CCC([C@@H]2CCNc3c(C(N)=O)c(-c4ccc(Oc5ccccc5)cc4)nn32)CC1,enzyme activity,inhibitor,,1 µM,inhibition,96%
